This is a sample that favours compounds with a hit; in the whole collection about 9.8% have one here.
Calpain2 inh: inhibitors of pig calpain II. purified calpain II, fluorogenic peptide substrate, 30 min. inhibition, % at 16 µM. 0.37% of 220,000 active;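 active = inhibition above about 50%, limit read from the data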
Lmaj promast: inhibitors of Leishmania major promastigote growth; Leishmania major promastigotes, resazurin fluorescence viability; inhibition, % at 10 µM; 9% of 200,000 active; AID 1063; in the data active = inhibition above about 50%;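 note: promastigotes grown with compound for 44 hours at 28 °C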
PMI activator: increases human mannose-6-phosphate isomerase activity; P34949; 0.005% of 190,000 active; activation factor at 20 µM; AID 1214; purified human PMI, coupled resazurin fluorescence, 20 min; active compounds read high; 1 = vehicle control, 0 substrate-free wells;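 active = activation factor of 2 or more at 20 µM, relative to plate controls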
PMI act hi M6P: increases human PMI activity with near-saturating mannose 6-phosphate | coupled PMI enzyme assay, resazurin fluorescence, 20 min; active compounds read high; 1 = untreated enzyme, 0 = substrate-free blank | P34949 | 0.34% of 190,000 active | activation factor at 20 µM | AID 1216;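 active = activation factor of 2 or more at 20 µM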
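Test system: human phosphomannose isomerase with PGI, G6PDH, diaphorase coupling enzymes; Amount: PMI at 15 ng/mL final; Reagent: Mannose-6-phosphate 1.0 mM (near-saturating) plus 0.22 mM NADP+; Timing: 20 min, room temperature; Technique: resorufin fluorescence at Ex 544/Em 590 nm; Dosing: 20 µM single dose.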
Rad51 HR inh: Rad51 (human) homologous recombination inhibition. Q06609. hRad51 DNA strand exchange, fluorescence dequenching. inhibition, % at 10 µM. 0.085% of 200,000 active. AID 1385;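 active = inhibition above 40% at the single screening dose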;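 note: 0% = DMSO control wells and 100% = blanks with heterologous ssDNA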
Target sequence (Q06609 whole entry, looked up): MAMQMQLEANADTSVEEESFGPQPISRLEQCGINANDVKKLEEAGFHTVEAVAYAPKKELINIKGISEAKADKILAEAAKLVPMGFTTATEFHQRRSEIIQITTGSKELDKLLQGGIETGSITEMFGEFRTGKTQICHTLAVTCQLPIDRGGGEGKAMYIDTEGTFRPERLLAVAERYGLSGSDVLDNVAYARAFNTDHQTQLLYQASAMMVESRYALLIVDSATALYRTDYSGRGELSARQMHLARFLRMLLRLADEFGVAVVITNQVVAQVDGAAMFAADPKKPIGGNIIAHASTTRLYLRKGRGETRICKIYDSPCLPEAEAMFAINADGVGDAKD
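Test system: preformed human Rad51 ssDNA filaments; also added: Donor/quencher-labelled 47-bp dsDNA substrate; doses: 10 µM final, single point; times: 37 °C 15-min filament assembly, 30-min compound preincubation, 15-min exchange; detection: FRET fluorescence dequenching, excitation 485 nm, emission 520 nm; read-out basis: Fluorescence-based percent inhibition, control- and blank-normalised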
WT yeast gro inh: growth inhibition of WT yeast, mitochondrial fusion screen; mitochondrial fusion phenotypic screen, WT strain; inhibition, % at 10 µM; 2.1% of 190,000 active; AID 1362; in the data active = inhibition above about 58%; tested in S. cerevisiae
* hit, by the source's call; i = inactive; . = no result given.

SMILES | Calpain2 inh | Lmaj promast | PMI activator | PMI act hi M6P | Rad51 HR inh | WT yeast gro inh
NS(=O)(=O)c1cc2c(cc1Cl)NC(Cc1ccccc1)NS2(=O)=O (stereo not drawn) | 11.8 | . | . | . | -1.0 | .
CC(OC(=O)c1nn(C(C)C)c(=O)c2ccccc12)C(=O)Nc1ncc(Cl)cc1Cl (stereo not drawn) | 14.2 | -3.3 | 1 | 1.1 | 32.8 | 13.2
CCOc1ccc(S(=O)(=O)N2CCN(C(=O)c3cc4c(s3)CCCC4)CC2)cc1 | -8.0 | 77.6* | 0.8 | 0.9 | 4.5 | 62.7*
Cc1[nH]ccc(=O)c1Oc1ncc(C(F)(F)F)cc1Cl | -58.2 | 15.7 | 1.2 | 1.4 | -10.8 | -1.3
CCCN(CCC)C(=O)C1CCCN1S(=O)(=O)c1cccc2nsnc12 (stereo not drawn) | 6.5 | . | . | . | . | .
CCCOc1ccc(C(=O)CCC(=O)OCC(=O)Nc2ccc(Oc3ccccc3)cc2)cc1 | -10.0 | -5.3 | 0.9 | 0.9 | -0.1 | 3.8
COc1cccc(C2=CC(c3cccc(OC)c3OC(F)F)n3nnnc3N2)c1 (stereo not drawn) | -18.2 | 2.2 | 1 | 1.1 | 6.1 | 8.5
CN(Cc1ccccc1F)c1nc(-c2cccs2)nc2ccccc12 | 6.7 | 79.2* | 1.1 | 1 | -2.4 | 44.9
CC(NC(=O)C12CC3(C)CC(C)(CC(C)(C3)C1)C2)C(=O)O (stereo not drawn) | -25.8 | 0.3 | 1 | 1 | 15.2 | -5.7
C=CCc1ccc(OCCCCN2CCC(C)CC2)c(OC)c1 | -0.4 | 89.4* | 0.8 | 1 | -0.8 | 10.7
CCCCc1ccc(NC(=S)N2CCCC(C)C2)cc1 (stereo not drawn) | 12.2 | 29.6 | 0.9 | 0.9 | -167.2 | 74.5*
CCOC(=O)C1=NN(c2ccc(OC)cc2)C(c2ccccc2)CC1=O (stereo not drawn) | 26.8 | 60.6* | 0.9 | 0.9 | -0.2 | 2.8
O=C(Nc1cc(C(F)(F)F)cc(C(F)(F)F)c1)Nc1cnn(-c2ccc([N+](=O)[O-])cc2)c1C(F)(F)F | 32.4 | . | . | . | -2.3 | .
Cc1cc(C)n(-c2nc3ccccc3nc2N2CCC(C)CC2)n1 | 28.5 | 4.3 | 0.9 | 0.9 | 4.5 | -5.2
CN(c1ccccc1)S(=O)(=O)c1cccc(NC(=O)CSc2ncn[nH]2)c1 | 4.2 | -2.3 | 0.8 | 0.9 | 2.8 | -8.4
Cc1ccccc1NC(=O)CSc1nnc(-c2ccco2)c(-c2ccco2)n1 | -11.7 | 93.0* | 0.8 | 0.5 | 0.8 | 4.2
COc1ccc(C2C(C#N)=C(N)N(c3cccnc3)C3=C2C(=O)CC(C)(C)C3)cc1OC (stereo not drawn) | -120.3 | -7.9 | 0.9 | 0.6 | . | -0.6
c1ccc(-c2noc(-c3ccc4ccccc4c3)n2)nc1 | -13.2 | 3.4 | 0.9 | 0.9 | 2.4 | 2.1
CCCOP(=O)(c1ccc(N(C)C)cc1)C(Nc1ccccc1)c1ccc(N(C)C)cc1 (stereo not drawn) | -28.1 | 25.0 | 0.9 | 1 | 5.8 | 17.8
COc1ccc(CNC(=O)C2CCN(S(=O)(=O)c3ccc(-c4nn[nH]n4)cc3)CC2)cc1 | 50.9* | -5.8 | 1 | 1.1 | 1.9 | -6.6
COc1ccc(N2CCN(C(=O)CN(C3CCCCC3)S(C)(=O)=O)CC2)cc1 | -4.6 | -2.7 | 0.9 | 0.9 | -6.0 | 5.4
CCCC(=O)c1cc(F)c(N2CCN(S(=O)(=O)c3ccccc3)CC2)cc1C | -20.6 | 4.2 | 0.8 | 0.9 | 1.3 | 2.1
CCSc1nnc(NC(=O)CSc2ncccn2)s1 | 14.4 | 1.1 | 0.9 | 1 | 7.5 | -4.5
O=C(Nc1ccccc1)N1CCCC1 | -22.3 | 96.9* | 1 | 1.1 | -3.0 | 12.2
S=c1nc2ccccc2c2nc(-c3ccccc3)[nH]n12 | 17.6 | -0.5 | 1.1 | 1.1 | . | 71.0*
SMILES | Calpain2 inh | Lmaj promast | PMI activator | PMI act hi M6P | Rad51 HR inh | WT yeast gro inh
O=C(c1ccco1)N1CCN(C(c2ccccc2Cl)c2nnnn2Cc2cccs2)CC1 (stereo not drawn) | -8.9 | 53.0* | 0.9 | 0.9 | -1.9 | -0.4
Cc1cc(C(=O)NNC(=O)c2nn(C)c(=O)c3ccccc23)c(C)o1 | 3.8 | 65.4* | 1 | 1 | 16.2 | 7.7
Cc1ccc(C2=CC(C)(c3ccc(C)cc3)Nc3nc(C(F)(F)F)nn32)cc1 (stereo not drawn) | 10.9 | 38.6 | 0.8 | 0.9 | 1.5 | 71.0*
CCNC(=S)SCCOc1ccc(C)cc1 | 22.5 | 57.1* | 1 | 1.1 | -1.1 | 1.8
COc1ccc2c(c1)N(S(=O)(=O)c1ccccc1)CCC2=O | 19.1 | -2.8 | 1.1 | 1 | . | 13.4
C/C(O)=C\c1nc2ccccc2oc1=O | 1.8 | 65.2* | 0.9 | 1 | 1.0 | 33.9
COc1ccc(N(C(=O)c2cnsn2)C(C(=O)NC2CCCCC2)c2ccncc2)cc1 (stereo not drawn) | -7.2 | 57.8* | 0.9 | 1 | 4.5 | -22.6
CN(C)CCNC(=O)CNC(=S)N(Cc1ccccc1)Cc1ccccc1F | 38.1 | -2.4 | 0.9 | 0.9 | 10.1 | 19.8
O=C(Nc1nnc(-c2ccco2)o1)C1CC1 | -7.2 | -6.1 | 0.9 | 1 | -3.8 | 7.2
Cc1cccc(NC(=S)NNC(=O)c2ccc(O)cc2O)c1C | -24.1 | 71.3* | 1.1 | 1.3 | -9.8 | 2.0
O=C(CCn1ccnc1)Nc1ccc2ccccc2c1 | 5.0 | 73.9* | 0.9 | 0.9 | 1.7 | -7.1
N#C/C(=C\c1ccc(Sc2ccc(Cl)cc2)o1)c1nc2ccccc2[nH]1 | -38.6 | 60.2* | 0.8 | 0.8 | -6.8 | 51.8
CCOCC(=O)Nc1cc(C(F)(F)F)ccc1Oc1cccc(Br)c1 | 39.0 | 8.9 | 0.9 | 0.9 | -0.5 | 66.2*
Cc1[nH]c2ccccc2c1/C=C/c1nc2ccccc2c(=O)n1CCO | -33.1 | 27.7 | 1.1 | 1 | -3.8 | -1.7
C=CCSc1ncnc2sc(C)c(C)c12 | 32.0 | 54.4* | 0.9 | 0.9 | 1.4 | 7.4
COc1cc2c(cc1OC)C(Nn1cnnc1)=NC1(CCCC1)C2 | -10.2 | . | . | . | . | .
COc1ccccc1NC(=O)N1CCc2[nH]c3ccc(Cl)cc3c2C1 | -4.1 | 95.2* | 0.9 | 0.9 | -9.0 | 46.6
COc1cc(/C=C/C(=O)OCC(=O)N2CCN(C(=O)c3ccco3)CC2)ccc1O | -28.7 | -3.2 | 1 | 1 | 20.9 | 14.5
O=C(/C=C/c1ccco1)NCc1ccccn1 | -37.6 | -1.5 | 1.1 | 1.1 | -3.8 | -13.0
Nc1nc2sc3c(c2c(=O)s1)CCCC3 | 18.6 | 16.5 | 0.9 | 0.9 | 4.0 | 35.3
COc1ccc(/C=C/C(=O)c2ccccc2)c(OC)c1 | 6.2 | 74.2* | 1 | 0.9 | 2.2 | 21.8
COc1ccc(OC)c(N2C(N)=C(C#N)C(c3ccc(OC)c(O)c3)C3=C2CC(C)(C)CC3=O)c1 (stereo not drawn) | -17.1 | . | . | . | 8.0 | .
CCOC(=O)C1=C(N)OC2=C(C(=O)CC(C)(C)C2)C1c1cc(CSc2nnnn2C)cs1 (stereo not drawn) | 27.3 | 9.7 | 1 | 1 | . | -1.6
O=C(NCCCN1CCOCC1)c1ccc(Br)cc1 | 11.0 | 51.5* | 1 | 1 | . | -3.8
O=S(=O)(c1ccc(Cl)cc1)N1CCN(Cc2ccc(O)c3ncccc23)CC1 | -36.5 | 98.1* | 0.7 | 0.5 | -1.5 | -17.7

From PubChem BioAssay
